# Results as given in ChEMBL document CHEMBL1212735, “Metronidazole resistance in Prevotella spp. and description of a new nim gene in Prevotella baroniae” (2010).
# Legend:
# Format in all cases: functional
# Prevotella nanceiensis [1] = test: Antimicrobial activity against Prevotella nanceiensis LBN 293b deficient in nimI gene assessed as inhibition of growth after three consecutive subcultures on compound free medium by agar dilution method; conditions: Hoylesella nanceiensis
# How it was run: (§1)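 Stability of induced resistance: metronidazole-selected isolates were subcultured three consecutive times on drug-free brucella blood agar (5% sheep blood, hemin, vitamin K1) under anaerobic conditions, then MIC was redetermined by CLSI agar dilution. Resistance was called stable if the MIC held within ±1 dilution. Duplicate experiments.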
# Bacteroides fragilis = test: Antimicrobial activity against Bacteroides fragilis ATCC 25285T deficient in nimI gene assessed as inhibition of growth after three consecutive subcultures on compound free medium by agar dilution method
# How it was run: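 Resistance induction: bacterial suspensions were plated on supplemented brucella blood agar with rising metronidazole concentrations. Colonies from the highest concentration were tested by agar dilution. MIC was then redetermined after three consecutive subcultures on drug-free agar. Resistance counted as stable if the MIC held within ±1 dilution. Anaerobic growth at 37°C. Duplicate experiments.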
# Prevotella bivia [2] = test: Antimicrobial activity against slow growing colonies of Prevotella bivia LBN 346 deficient in nim gene assessed as inhibition of growth at 48 hrs by agar dilution method; conditions: LBN 346, 48 h
# How it was run: (§2)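 Slowly growing colonies inside the Etest inhibition zone, seen after prolonged incubation (an additional 72 h after the 48 h reading), were subcultured without antibiotic. They were then retested for metronidazole MIC by agar dilution on supplemented brucella blood agar under anaerobic conditions.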
# Prevotella bivia [3] = test: Antimicrobial activity against slow growing colonies of Prevotella bivia LBP 38 deficient in nim gene assessed as inhibition of growth at 48 hrs by agar dilution method; conditions: LBP 38, 48 h
# How it was run: (§3)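 Metronidazole MIC by agar dilution per CLSI M11-A7 on brucella agar with 5% sheep blood, hemin and vitamin K1. Plates incubated anaerobically at 35°C and read at 48 h, with a second reading after a further 72 h. B. fragilis ATCC 25285T and B. thetaiotaomicron ATCC 29741 served as controls. Done in duplicate; EUCAST breakpoints applied (S ≤4, R ≥8 μg/ml).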
# Prevotella baroniae [4] = test: Antimicrobial activity against Prevotella baroniae LBN 430 expressing nim gene assessed as inhibition of growth at 48 hrs by agar dilution method; conditions: Segatella baroniae, LBN 430, 48 h
# How it was run: (§4)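 Metronidazole MIC by agar dilution (CLSI M11-A7) on brucella agar with 5% sheep blood, hemin and vitamin K1. Plates were read after 48 h at 35°C under anaerobic conditions. Susceptible was MIC ≤ 4 μg/ml and resistant MIC ≥ 8 μg/ml (EUCAST). B. fragilis ATCC 25285T and B. thetaiotaomicron ATCC 29741 were run as controls. Duplicate assays.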
# Prevotella baroniae [5] = test: Antimicrobial activity against Prevotella baroniae LBN 427 expressing nim gene assessed as inhibition of growth at 48 hrs by agar dilution method; conditions: Segatella baroniae, LBN 427, 48 h; how it was run: as §4
# Prevotella bivia [6] = test: Antimicrobial activity against slow growing colonies of Prevotella bivia LBP 4 deficient in nim gene assessed as inhibition of growth at 48 hrs by agar dilution method; conditions: LBP 4, 48 h; how it was run: as §3
# Prevotella bivia [7] = test: Antimicrobial activity against Prevotella bivia LBN 333 deficient in nim gene assessed as inhibition of growth at 48 hrs by agar dilution method; conditions: LBN 333, 48 h; how it was run: as §4
# Prevotella nanceiensis [8] = test: Antimicrobial activity against slow growing colonies of Prevotella nanceiensis LBN 293b deficient in nim gene assessed as inhibition of growth at 48 hrs by agar dilution method; conditions: Hoylesella nanceiensis; how it was run: as §3
# Prevotella baroniae [9] = test: Antimicrobial activity against Prevotella baroniae LBN 432 expressing nimI gene assessed as inhibition of growth after three consecutive subcultures on compound free medium by agar dilution method; conditions: Segatella baroniae; how it was run: as §1
# Prevotella nanceiensis [10] = test: Antimicrobial activity against Prevotella nanceiensis LBN 293b deficient in nim gene assessed as inhibition of growth at 48 hrs by agar dilution method; conditions: Hoylesella nanceiensis; how it was run: as §4
# Prevotella baroniae [11] = test: Antimicrobial activity against Prevotella baroniae DSM 16972T expressing nimI gene assessed as inhibition of growth after three consecutive subcultures on compound free medium by agar dilution method; conditions: Segatella baroniae; how it was run: as §1
# Prevotella nanceiensis [12] = test: Antimicrobial activity against Prevotella nanceiensis LBN 293b deficient in nimI gene assessed as inhibition of growth after several passages on plates containing increasing concentration of compound by agar dilution method; conditions: Hoylesella nanceiensis
# How it was run: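 Induction of metronidazole resistance: bacterial suspensions inoculated onto brucella blood agar (5% sheep blood, hemin, vitamin K1) containing metronidazole at increasing concentrations, grown anaerobically at 37°C. Colonies growing at the highest concentration were retested for MIC by CLSI agar dilution on the same agar. Duplicate experiments.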
# Prevotella bivia [13] = test: Antimicrobial activity against Prevotella bivia LBN 365 deficient in nim gene assessed as inhibition of growth at 48 hrs by agar dilution method; conditions: LBN 365, 48 h; how it was run: as §4
# Prevotella nanceiensis [14] = test: Antimicrobial activity against Prevotella nanceiensis LBN 410 deficient in nimI gene assessed as inhibition of growth after three consecutive subcultures on compound free medium by agar dilution method; conditions: Hoylesella nanceiensis; how it was run: as §1
# Prevotella bivia [15] = test: Antimicrobial activity against Prevotella bivia LBP 52 deficient in nim gene assessed as inhibition of growth at 48 hrs by agar dilution method; conditions: LBP 52, 48 h; how it was run: as §4
# Prevotella bivia [16] = test: Antimicrobial activity against Prevotella bivia LBP 38 deficient in nim gene assessed as inhibition of growth at 48 hrs by agar dilution method; conditions: LBP 38, 48 h; how it was run: as §4
# Prevotella bivia [17] = test: Antimicrobial activity against slow growing colonies of Prevotella bivia LBN 332 deficient in nim gene assessed as inhibition of growth at 48 hrs by agar dilution method; conditions: LBN 332, 48 h; how it was run: as §2
# Prevotella buccae = test: Antimicrobial activity against Prevotella buccae LBN 465 deficient in nimI gene assessed as inhibition of growth at 48 hrs by agar dilution method; conditions: Segatella buccae, LBN 465, 48 h
# How it was run: (§5)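 Agar dilution MIC on brucella agar with 5% sheep blood, hemin and vitamin K1, following CLSI M11-A7. Plates read after 48 h at 35°C under anaerobic conditions, with B. fragilis ATCC 25285T and B. thetaiotaomicron ATCC 29741 as controls. Assays in duplicate. Isolates kept at −80°C in brucella broth with 15% glycerol. Interpretation used EUCAST breakpoints (S ≤4, R ≥8 μg/ml).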
# Prevotella bivia [18] = test: Antimicrobial activity against Prevotella bivia LBN 334 deficient in nim gene assessed as inhibition of growth at 48 hrs by agar dilution method; conditions: LBN 334, 48 h; how it was run: as §4
# Prevotella nanceiensis [19] = test: Antimicrobial activity against Prevotella nanceiensis LBN 410 deficient in nim gene assessed as inhibition of growth at 48 hrs by agar dilution method; conditions: Hoylesella nanceiensis, LBN 410, 48 h; how it was run: as §4
# Prevotella baroniae [20] = test: Antimicrobial activity against Prevotella baroniae LBN 475 expressing nimI gene assessed as inhibition of growth after three consecutive subcultures on compound free medium by agar dilution method; conditions: Segatella baroniae; how it was run: as §1
# Prevotella bivia [21] = test: Antimicrobial activity against slow growing colonies of Prevotella bivia LBP 51 deficient in nim gene assessed as inhibition of growth at 48 hrs by agar dilution method; conditions: LBP 51, 48 h; how it was run: as §3
# Prevotella bivia [22] = test: Antimicrobial activity against slow growing colonies of Prevotella bivia LBN 334 deficient in nim gene assessed as inhibition of growth at 48 hrs by agar dilution method; conditions: LBN 334, 48 h; how it was run: as §2
# Prevotella bivia [23] = test: Antimicrobial activity against Prevotella bivia LBN 361 deficient in nim gene assessed as inhibition of growth at 48 hrs by agar dilution method; conditions: LBN 361, 48 h; how it was run: as §4
# Prevotella bivia [24] = test: Antimicrobial activity against Prevotella bivia LBN 445 deficient in nim gene assessed as inhibition of growth at 48 hrs by agar dilution method; conditions: LBN 445, 48 h; how it was run: as §5
smiles,measurement,setting,value
Cc1ncc([N+](=O)[O-])n1CCO [METRONIDAZOLE],MIC,Prevotella nanceiensis [1],256 µg/mL
same,MIC,Bacteroides fragilis,128 µg/mL
same,MIC,Prevotella bivia [2],16 µg/mL
same,MIC,Prevotella bivia [3],8 µg/mL
same,MIC,Prevotella baroniae [4],4 µg/mL
same,MIC,Prevotella baroniae [5],4 µg/mL
same,MIC,Prevotella bivia [6],32 µg/mL
same,MIC,Prevotella bivia [7],2 µg/mL
same,MIC,Prevotella nanceiensis [8],32 µg/mL
same,MIC,Prevotella baroniae [9],64 µg/mL
same,MIC,Prevotella nanceiensis [10],2 µg/mL
same,MIC,Prevotella baroniae [11],16 µg/mL
same,MIC,Prevotella nanceiensis [12],256 µg/mL
same,MIC,Prevotella bivia [13],4 µg/mL
same,MIC,Prevotella nanceiensis [14],256 µg/mL
same,MIC,Prevotella bivia [15],4 µg/mL
same,MIC,Prevotella bivia [16],2 µg/mL
same,MIC,Prevotella bivia [17],32 µg/mL
same,MIC,Prevotella buccae,0.5 µg/mL
same,MIC,Prevotella bivia [18],2 µg/mL
same,MIC,Prevotella nanceiensis [19],1 µg/mL
same,MIC,Prevotella baroniae [20],256 µg/mL
same,MIC,Prevotella bivia [21],32 µg/mL
same,MIC,Prevotella bivia [22],16 µg/mL
same,MIC,Prevotella bivia [23],2 µg/mL
same,MIC,Prevotella bivia [24],0.5 µg/mL
